How the values were obtained:
[1] = biological target: T1, Cannabinoid receptor 2 (Homo sapiens, UniProt P34972); assay: Agonist activity at human CB2-receptor expressed in CHO-K1 cells coexpressing G-alpha16 by Fluo-4-AM dye based calcium mobilization assay; assay type: functional, cell-based; details: read-out: EC50
[2] = biological target: T2, Cannabinoid receptor 1 (Homo sapiens, UniProt P21554); assay: Agonist activity at human CB1-receptor expressed in CHO-K1 cells coexpressing G-alpha16 by Fluo-4-AM dye based calcium mobilization assay; assay type: cell-based; details: read-out: EC50
T2 sequence (P21554 whole entry): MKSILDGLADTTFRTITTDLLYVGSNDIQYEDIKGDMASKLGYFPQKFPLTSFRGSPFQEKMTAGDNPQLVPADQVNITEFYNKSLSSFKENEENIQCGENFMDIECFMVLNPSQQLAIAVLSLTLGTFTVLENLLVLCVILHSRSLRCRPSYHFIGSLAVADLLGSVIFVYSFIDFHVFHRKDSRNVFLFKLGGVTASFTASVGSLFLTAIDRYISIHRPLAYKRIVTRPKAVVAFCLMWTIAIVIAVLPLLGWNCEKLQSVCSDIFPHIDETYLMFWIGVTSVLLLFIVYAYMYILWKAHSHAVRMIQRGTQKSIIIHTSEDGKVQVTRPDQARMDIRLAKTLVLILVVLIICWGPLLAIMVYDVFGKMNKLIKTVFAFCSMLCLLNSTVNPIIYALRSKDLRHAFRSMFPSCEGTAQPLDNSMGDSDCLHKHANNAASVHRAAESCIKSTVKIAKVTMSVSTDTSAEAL

[3] = Kinetic aqueous solubility of compound in phosphate-buffer containing 1% DMSO ultrasonicated for 10 mins at pH 1.4 measured using 50-95% methanol in water as gradient for 23 mins by HPLC analysis; assay type: physicochemical; details: pH 1.4, 10 min
In short: (§1)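 Kinetic solubility: 10 mM DMSO stock diluted into 10 mM phosphate buffer pH 7.4 or 1.4 (final 1% DMSO), sonicated 10 min at room temperature, filtered 0.22 μm. Quantified by C18 HPLC against a standard curve. Gradient 50–95% methanol/water with trifluoroacetic acid over 23 min at 1.0 mL/min. n = 3.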

[4] = biological target: T1, Cannabinoid receptor 2; assay: Agonist activity at human CB2-receptor expressed in CHO-K1 cells coexpressing G-alpha16 assessed as maximum efficacy by Fluo-4-AM dye based calcium mobilization assay relative to CP55940; assay type: functional, cell-based
In short: (§2)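 CHO-K1 cells stably co-expressing Gα16 and human CB1 or CB2, seeded 24 h. Loaded with 2 μM fluo-4 AM in HBSS (with sulfinpyrazone, pH 7.4) at 37 °C for 45 min. Compound added and calcium fluorescence recorded (ex 485/em 525 nm). CP55940 positive control, DMSO negative control. Compounds with >50% activation at 10 μM got eight-point curves in triplicate, sigmoidal fit for EC50.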

[5] = biological target: T1, Cannabinoid receptor 2; assay: Antagonist activity at human CB2-receptor expressed in CHO-K1 cells coexpressing G-alpha16 at 10 uM pre-incubated for 10 mins and later treated with 100 nM CB-receptor agonist, CP55940 by Fluo-4-AM dye based calcium mobilization assay; assay type: functional, cell-based
In short: (§3)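 CHO-K1 cells stably co-expressing Gα16 and human CB1 or CB2, loaded with 2 μM fluo-4 AM in HBSS pH 7.4 at 37 °C for 45 min. Pre-incubated with compound for 10 min at room temperature, then CP55940 added at 100 nM. Peak calcium read over 60 s (ex 485/em 525 nm). Rimonabant positive control. Actives got eight-point curves in triplicate, sigmoidal fit for IC50.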

[6] = biological target: T2, Cannabinoid receptor 1; assay: Antagonist activity at human CB1-receptor expressed in CHO-K1 cells coexpressing G-alpha16 pre-incubated for 10 mins and later treated with 100 nM CB-receptor agonist, CP55940 by Fluo-4-AM dye based calcium mobilization assay; assay type: cell-based; in short: as §3
[7] = biological target: T2, Cannabinoid receptor 1; assay: Antagonist activity at human CB1-receptor expressed in CHO-K1 cells coexpressing G-alpha16 at 10 uM pre-incubated for 10 mins and later treated with 100 nM CB-receptor agonist, CP55940 by Fluo-4-AM dye based calcium mobilization assay; assay type: cell-based; in short: as §3
[8] = biological target: T1, Cannabinoid receptor 2; assay: Agonist activity at human CB2-receptor expressed in CHO-K1 cells coexpressing G-alpha16 at 10 uM by Fluo-4-AM dye based calcium mobilization assay; assay type: functional, cell-based; in short: as §2
[9] = biological target: T1, Cannabinoid receptor 2; assay: Antagonist activity at human CB2-receptor expressed in CHO-K1 cells coexpressing G-alpha16 pre-incubated for 10 mins and later treated with 100 nM CB-receptor agonist, CP55940 by Fluo-4-AM dye based calcium mobilization assay; assay type: functional, cell-based; details: cho-k1; in short: as §3
[10] = biological target: T2, Cannabinoid receptor 1; assay: Agonist activity at human CB1-receptor expressed in CHO-K1 cells coexpressing G-alpha16 at 10 uM by Fluo-4-AM dye based calcium mobilization assay; assay type: cell-based; details: cho-k1, 10 µM; in short: as §2
[11] = Kinetic aqueous solubility of compound in phosphate-buffer containing 1% DMSO ultrasonicated for 10 mins at pH 7.4 measured using 50-95% methanol in water as gradient for 23 mins by HPLC analysis; assay type: physicochemical; in short: as §1
[12] = biological target: T2, Cannabinoid receptor 1; assay: Agonist activity at human CB1-receptor expressed in CHO-K1 cells coexpressing G-alpha16 assessed as maximum efficacy by Fluo-4-AM dye based calcium mobilization assay relative to CP55940; assay type: cell-based; in short: as §2
[13] = Kinetic aqueous solubility of compound in phosphate-buffer containing 1% DMSO ultrasonicated for 10 mins at pH 1.4 measured using 60-95% methanol in water as gradient for 19 mins by HPLC analysis; assay type: physicochemical; details: pH 1.4, 10 min
In short: (§4)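 Kinetic solubility: 10 mM DMSO stock diluted into 10 mM phosphate buffer pH 7.4 or 1.4 (final 1% DMSO), sonicated 10 min at room temperature, filtered 0.22 μm. Quantified by C18 HPLC against a standard curve. Gradient 60–95% methanol/water with trifluoroacetic acid over 19 min at 1.0 mL/min. n = 3.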

[14] = Kinetic aqueous solubility of compound in phosphate-buffer containing 1% DMSO ultrasonicated for 10 mins at pH 7.4 measured using 60-95% methanol in water as gradient for 19 mins by HPLC analysis; assay type: physicochemical; details: pH 7.4, 10 min; in short: as §4
[15] = Kinetic aqueous solubility of compound in phosphate-buffer containing 1% DMSO ultrasonicated for 10 mins at pH 7.4 by HPLC analysis; assay type: physicochemical; details: pH 7.4, 10 min
In short: (§5)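 Kinetic solubility: 10 mM DMSO stock diluted into 10 mM phosphate buffer at pH 7.4 or 1.4 (final 1% DMSO). Sonicated 10 min at room temperature and filtered through a 0.22 μm PTFE filter. Concentration determined by reversed-phase C18 HPLC (275/290 nm) against a standard curve. n = 3.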

[16] = Kinetic aqueous solubility of compound in phosphate-buffer containing 1% DMSO ultrasonicated for 10 mins at pH 1.4 by HPLC analysis; assay type: physicochemical; details: pH 1.4, 10 min; in short: as §5

T1 sequence (P34972 whole entry): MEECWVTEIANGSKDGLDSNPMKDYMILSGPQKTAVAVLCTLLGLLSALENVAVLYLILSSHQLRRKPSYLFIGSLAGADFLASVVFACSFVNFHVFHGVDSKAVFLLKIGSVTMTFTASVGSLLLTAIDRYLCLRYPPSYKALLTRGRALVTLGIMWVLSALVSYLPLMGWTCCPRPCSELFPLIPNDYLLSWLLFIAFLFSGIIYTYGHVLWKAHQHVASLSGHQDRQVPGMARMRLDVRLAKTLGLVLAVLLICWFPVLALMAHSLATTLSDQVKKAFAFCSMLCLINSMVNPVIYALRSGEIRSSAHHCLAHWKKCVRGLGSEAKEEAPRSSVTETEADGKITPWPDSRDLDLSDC

| Compound | EC50 [1] | EC50 [2] | Emax [4] | inhibition [5] | IC50 [6] | inhibition at 10 µM [7] | Activity [8] | IC50 [9] | Activity [10] | also measured |
| --- | --- | --- | --- | --- | --- | --- | --- | --- | --- | --- |
| O=C(NC12CC3CC(CC(C3)C1)C2)c1cn(CCN2CCOCC2)c2ncccc12 | 48 nM | > 10000 nM | 25.7% | < 50% | Not Active | < 50% | > 50% | Not Active | < 50% | Kinetic_solubility [3]: 86.6 uM/L; log(Kinetic_solubility) [3]: -4.06; Kinetic_solubility [11]: 69.43 uM/L; log(Kinetic_solubility) [11]: -4.15 |
| O=C(NC12CC3CC(CC(C3)C1)C2)c1n[nH]c2ccccc12 | 86 nM | 17100 nM | 73.9% | < 50% | Not Active | < 50% | > 50% | Not Active | > 50% | Emax [12]: 67.3%; Kinetic_solubility [13]: < 10 uM/L; log(Kinetic_solubility) [13]: < -5; Kinetic_solubility [14]: < 10 uM/L; log(Kinetic_solubility) [14]: < -5 |
| O=C(NC12CC3CC(CC(C3)C1)C2)c1nc2ccccc2n1CCCCCO | 67 nM | > 10000 nM | 64% | < 50% | Not Active | < 50% | > 50% | Not Active | < 50% | Kinetic_solubility [15]: 32.88 uM/L; log(Kinetic_solubility) [15]: -4.48; Kinetic_solubility [16]: 96 uM/L; log(Kinetic_solubility) [16]: -4.02 |

Reference: ChEMBL document CHEMBL4373687, “Introducing nitrogen atoms to amidoalkylindoles: potent and selective cannabinoid type 2 receptor agonists with improved aqueous solubility” (Medchemcomm, 2019)
